{"data": "Measured values from different studies", "SIK1": "Serine/threonine-protein kinase SIK1 (SIK1, Homo sapiens, UniProt P57059)", "dxs": "1-deoxy-D-xylulose-5-phosphate synthase (dxs, Deinococcus radiodurans, UniProt Q9RUB5)", "BDKRB2": "B2 bradykinin receptor (BDKRB2, Homo sapiens, UniProt P30411)", "Trypanothione synthetase": "Trypanothione synthetase (Trypanosoma cruzi, UniProt Q9GT49)", "HTR2C": "5-hydroxytryptamine receptor 2C (HTR2C, Homo sapiens, UniProt P28335)", "EAPA": "Endothiapepsin (EAPA, Cryphonectria parasitica, UniProt P11838)", "Tmem97": "Sigma intracellular receptor 2 (Tmem97, Rattus norvegicus, UniProt Q5U3Y7)", "note": "Compare with care: the assays were run in different laboratories."}
{"Compound": "Cc1ccc(Nc2nccc(N(C)c3ccc4c(C)n(C)nc4c3)n2)cc1S(N)(=O)=O", "target": "SIK1", "assay": "enzyme activity, inhibitor", "setting": "10 µM", "inhibition [%]": 69}
{"Compound": "Oc1ccc(-c2nnc(CCCOc3ccc(Cl)cc3Cl)o2)c(F)c1", "target": "dxs", "assay": "enzyme activity, inhibitor", "setting": "120 µM", "inhibition [%]": 49.2}
{"Compound": "O=C1N=C(N2CCCCN2)S/C1=C\\c1ccc(F)cc1O", "target": "BDKRB2", "assay": "ligand displacement, radioligand", "setting": "10 µM", "inhibition [%]": "< 10"}
{"Compound": "CC(C)(C)NC(=O)CN1C(=O)Cc2c([nH]c3ccc(Br)cc23)-c2ccc(Cl)cc21", "target": "Trypanothione synthetase", "assay": "enzyme activity, inhibitor, absorbance", "setting": "30 µM", "inhibition [%]": 5.8}
{"Compound": "CCN(CC)c1ccc(C2Nc3ccc(C(=O)c4ccccc4)cc3NC3=C2C(=O)CC(C)(C)C3)cc1 (centres unmarked)", "target": "HTR2C", "assay": "ligand displacement, radioligand", "setting": "10 µM", "inhibition [%]": 5}
{"Compound": "Oc1cccc(Nc2nc(-c3ccc(F)cc3F)cs2)c1", "target": "BDKRB2", "assay": "cell-free assay", "setting": "10 µM", "inhibition [%]": -68.7}
{"Compound": "CCN(CC)C(=O)CN1C(=O)Cc2c([nH]c3ccc(Br)cc23)-c2ccc(Cl)cc21", "target": "Trypanothione synthetase", "assay": "enzyme activity, inhibitor, absorbance", "setting": "30 µM", "inhibition [%]": 7.8}
{"Compound": "CCC(C)C(NN)c1nnnn1CC(c1ccccc1)c1ccccc1 (centres unmarked)", "target": "EAPA", "assay": "enzyme activity, inhibitor", "setting": "200 µM", "inhibition [%]": 40.3}
{"Compound": "CN(C)C(=O)CN1C(=O)Cc2c([nH]c3ccc(Br)cc23)-c2ccc(Cl)cc21", "target": "Trypanothione synthetase", "assay": "enzyme activity, inhibitor, absorbance", "setting": "30 µM", "inhibition [%]": 14.9}
{"Compound": "CC(Cc1ccc(C(C)(C)C)cc1)C(NN)c1nnnn1Cc1ccc2c(c1)OCO2 (centres unmarked)", "target": "EAPA", "assay": "enzyme activity, inhibitor", "setting": "200 µM", "inhibition [%]": 95.3}
{"Compound": "O=C(CN1C(=O)Cc2c([nH]c3ccc(Br)cc23)-c2ccc(Cl)cc21)NCCN1CCNCC1", "target": "Trypanothione synthetase", "assay": "enzyme activity, inhibitor, absorbance", "setting": "30 µM", "inhibition [%]": 7.9}
{"Compound": "CS(=O)(=O)O.c1cc2c(cc1C1CCCCC1)c1c3n2CCNC3CCC1 (centres unmarked)", "target": "Trypanothione synthetase", "assay": "enzyme activity, inhibitor, absorbance", "setting": "25 µM", "inhibition [%]": 28.9}
{"Compound": "COC(=O)CN1C(=O)Cc2c([nH]c3ccc(Br)cc23)-c2ccc(Cl)cc21", "target": "Trypanothione synthetase", "assay": "enzyme activity, inhibitor, absorbance", "setting": "30 µM", "inhibition [%]": 37.4}
{"Compound": "NNC(CCc1ccccc1)c1nnnn1Cc1ccc2c(c1)OCCO2 (centres unmarked)", "target": "EAPA", "assay": "enzyme activity, inhibitor", "setting": "200 µM", "inhibition [%]": 42.5}
{"Compound": "C#CCOCCOCCOc1ccc2c3c1C1CCCC1N3CCNC2 (racemic)", "target": "HTR2C", "assay": "ligand displacement, radioligand", "setting": "10 µM", "inhibition [%]": 100}
{"Compound": "CNC(=O)c1cc(Oc2ccc(NC(=O)Nc3ccc(Cl)c(C(F)(F)F)c3)cc2)ccn1", "target": "SIK1", "assay": "enzyme activity, inhibitor", "setting": "0.3 µM", "inhibition [%]": 4}
{"Compound": "O=C(c1ccc(F)cc1)N(Cc1ccccc1)C1CCCCC1", "target": "B1 bradykinin receptor (BDKRB1, Homo sapiens, UniProt P46663)", "assay": "cell-free assay", "setting": "10 µM", "inhibition [%]": -7}
{"Compound": "O=C(COc1ccc(Cl)cc1Cl)N/N=C/c1c[nH]c2ccccc12", "target": "dxs", "assay": "enzyme activity, inhibitor", "setting": "200 µM", "inhibition [%]": 45.3}
{"Compound": "CCN(Cc1ccccc1C(F)(F)F)C(=O)C1CCN(S(=O)(=O)c2ccc3[nH]ncc3c2)CC1", "target": "Melatonin receptor type 1A (MTNR1A, Homo sapiens, UniProt P48039)", "assay": "ligand displacement, radioligand", "setting": "10 µM", "inhibition [%]": 34}
{"Compound": "CCCNc1nc2ccccc2n1Cc1ccc(Cl)cc1", "target": "Tmem97", "assay": "ligand displacement", "setting": "10 µM", "inhibition [%]": 54}
{"Compound": "COc1ccc(CCC(C)N2CCc3cc(OC)c(OC)cc3C2)cc1 (centres unmarked)", "target": "Tmem97", "assay": "ligand displacement, radioligand", "setting": "0.1 µM", "inhibition [%]": 98}
{"Compound": "CCCCCC(NN)c1nnnn1Cc1ccc2c(c1)OCCO2 (centres unmarked)", "target": "EAPA", "assay": "enzyme activity, inhibitor", "setting": "200 µM", "inhibition [%]": 48.2}
{"Compound": "CN(Cc1ccc(NC(=O)C2=Cc3cc(-c4ccc(OCCCCCCCF)cc4)ccc3CCC2)cc1)C1CCOCC1", "target": "Tmem97", "assay": "ligand displacement, radioligand", "setting": "10 µM", "inhibition [%]": 17}
{"Compound": "NNC(c1nnnn1CC(c1ccccc1)c1ccccc1)C1CCCCC1 (centres unmarked)", "target": "EAPA", "assay": "enzyme activity, inhibitor", "setting": "200 µM", "inhibition [%]": 71.3}
{"Compound": "O=C(Nc1ccc(S(=O)(=O)N2CCC(Cl)CC2)cc1)c1ccc([N+](=O)[O-])o1", "target": "BDKRB2", "assay": "ligand displacement, radioligand", "setting": "10 µM", "inhibition [%]": 4}
{"Compound": "O=C(CN1C(=O)Cc2c([nH]c3ccc(Br)cc23)-c2ccc(Cl)cc21)NCCN1CCOCC1", "target": "Trypanothione synthetase", "assay": "enzyme activity, inhibitor, absorbance", "setting": "30 µM", "inhibition [%]": 11.3}
{"Compound": "COc1cc(NC(C)=O)c(Cl)cc1C(=O)Nc1nccs1", "target": "Substance-P receptor (TACR1, Homo sapiens, UniProt P25103)", "assay": "cell-free assay", "setting": "10 µM", "inhibition [%]": -2.9}
{"Compound": "O=C(CN1C(=O)Cc2c([nH]c3ccc(Br)cc23)-c2ccc(Cl)cc21)N1CCNCC1", "target": "Trypanothione synthetase", "assay": "enzyme activity, inhibitor, absorbance", "setting": "30 µM", "inhibition [%]": 17.1}
{"Compound": "Ic1cccc2cnccc12", "target": "Poly [ADP-ribose] polymerase tankyrase-2 (TNKS2, Homo sapiens, UniProt Q9H2K2)", "assay": "enzyme activity, inhibitor", "setting": "10 µM", "inhibition [%]": 12}
{"Compound": "NNC(COCc1ccccc1)c1nnnn1CC(=O)NCc1cccs1 (centres unmarked)", "target": "EAPA", "assay": "enzyme activity, inhibitor", "setting": "200 µM", "inhibition [%]": 51.9}
{"Compound": "CCN(CC)CCNC(=O)CN1C(=O)Cc2c([nH]c3ccc(Br)cc23)-c2ccc(Cl)cc21", "target": "Trypanothione synthetase", "assay": "enzyme activity, inhibitor, absorbance", "setting": "30 µM", "inhibition [%]": 17.1}
{"Compound": "CN(C)C1CCN(CC#Cc2nn(C3CCCC3)c3nc(NCc4ccccc4)ncc23)C1 (centres unmarked)", "target": "Rho-associated protein kinase 1 (ROCK1, Homo sapiens, UniProt Q13464)", "assay": "enzyme activity, inhibitor, FRET", "setting": "10 µM", "inhibition [%]": -4}
{"Compound": "O=C(c1ccc(Cl)cc1)N(Cc1ccccc1)C1CCCCC1", "target": "BDKRB2", "assay": "cell-free assay", "setting": "10 µM", "inhibition [%]": -1.6}
{"Compound": "O=C(O)c1ncccc1O", "target": "Stromelysin-1 (MMP3, Homo sapiens, UniProt P08254)", "assay": "enzyme activity, inhibitor", "setting": "1 mM, pH 6", "inhibition [%]": "~50"}
{"Compound": "N#Cc1cc(Cn2c(N3CCCC3)nc3ccccc32)ccc1F", "target": "Tmem97", "assay": "ligand displacement", "setting": "10 µM", "inhibition [%]": 88.9}
